Test results taken from PMC6893084 (Journal of thrombosis and haemostasis : JTH, 2019).
Where “and” joins values, the source holds several entries; their conditions need not be identical. Identical values can stand only once. Like-named read-outs stand apart in the source and are kept apart here.

Legend:
[1] = molecular target: SCI–FXIa complex (Homo sapiens, UniProt P03951); test: In vitro reversibility of SCI inhibition of FXIa by antidotes, S-2366 hydrolysis; format: biochemical; conditions: for restoration potency (EC50) / restoration yield (ΔY) of FXIa activity: FXIa inhibited by 2 μM of SCI, pH 7.4, 37 °C
[2] = molecular target: FXIIIa (Homo sapiens, UniProt P00488); test: Fluorescence-based bisubstrate assay, FXIIIa; format: biochemical
Procedure, shortened: (§1)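 Each purified human protease was tested against varying test compound levels under optimal conditions taken from the literature. A chromogenic substrate was used, except for FXIIIa, which used a fluorescence bisubstrate format. Protease activity versus concentration was fitted by non-linear regression to a logistic equation, giving IC50, efficacy (ΔY) and Hill slope.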

[3] = molecular target: Plasmin (Homo sapiens, UniProt P00747); test: Chromogenic substrate hydrolysis assay, plasmin; format: biochemical
Procedure, shortened: as §1

[4] = tested on: plasma; test: Plasma clotting times in the presence of added FXI neutralizing antibody; format: biochemical; conditions: antibody 9 μg per 300 μL; SCI as high as 100 μM
Procedure, shortened: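 Plasma APTT was measured by a one-stage recalcification assay at 37 °C, with clotting initiated by CaCl2. Plasma contained FXI-neutralizing antibody at 9 μg per 300 μL, and test compound was varied over a wide concentration range.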

[5] = molecular target: rFXIa-FLABS2 (Homo sapiens, UniProt P03951, K547A/R548A/R550A); format: biochemical
[6] = molecular target: T1, FXIa (Homo sapiens, UniProt P03951); test: Competition between SCI and UFH, S-2366 hydrolysis assay; format: biochemical; conditions: UFH increased from 0 to 150 μM; pH 7.4, 37 °C
Procedure, shortened: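 Purified full-length human FXIa hydrolysing S-2366 in 20 mM Tris-HCl, pH 7.4, 37 °C, read as initial rate of absorbance rise at 405 nm. Inhibition curves were run with unfractionated heparin at 0, 5, 50 or 150 μM. Fitted to a logistic dose–response equation for IC50, ΔY and Hill slope.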

[7] = molecular target: FVIIa/TF (Homo sapiens, UniProt P08709); test: Chromogenic substrate hydrolysis assay, FVIIa/TF; format: biochemical
Procedure, shortened: as §1

[8] = Mouse tail bleeding; format: in vivo; conditions: IV 35 μg/mouse SCI vs 300 μg enoxaparin
Procedure, shortened: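 Test compound or enoxaparin comparator was given IV, then the tail was transected. Blood loss (mg) and time to cessation of bleeding were measured, with n = 4–7 per group. Groups were compared by two-tailed t-tests with unequal variance.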

[9] = Maximum tolerated dose
[10] = molecular target: T2, DEGR-FXIa (Homo sapiens, UniProt P03951); test: Fluorescence titration, dansyl fluorescence of DEGR-FXIa; format: binding; conditions: pH 7.4, 37 °C
[11] = tested on: human whole blood; test: Hemostasis analysis; conditions: ex vivo
Procedure, shortened: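 Citrated human whole blood was spiked with varying levels of test compound or enoxaparin and recalcified with CaCl2. A cone was lowered into the blood, and tension from platelets attaching within the fibrin meshwork was recorded automatically as platelet contractile force, thrombin generation time and clot elastic modulus.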

[12] = molecular target: T2, DEGR-FXIa; test: Acrylamide quenching of dansyl fluorescence of DEGR-FXIa; format: binding; conditions: 2 μM SCI; acrylamide 0–800 mM
Procedure, shortened: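 Dansyl-labelled active-site-blocked human FXIa (DEGR-FXIa) in 20 mM Tris-HCl, pH 7.4, 37 °C. Acrylamide (0–800 mM) was added sequentially with or without a fixed level of test compound. Dansyl emission was recorded with excitation at 345 nm. Data were fitted to linear or quadratic Stern–Volmer equations.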

[13] = molecular target: T3, Thrombin (Homo sapiens, UniProt P00734); test: Thrombin inhibition with sub-optimal chromogenic substrate S-2366; format: biochemical
[14] = tested on: rat plasma; test: APTT of rat plasma; format: biochemical
[15] = molecular target: FXIIa (Homo sapiens, UniProt P00748); test: Chromogenic substrate hydrolysis assay, FXIIa; format: biochemical
Procedure, shortened: as §1

[16] = molecular target: T1, FXIa; test: Direct inhibition of FXIa, S-2366 chromogenic substrate hydrolysis; format: biochemical
Procedure, shortened: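 Full-length wild-type purified human FXIa hydrolysing chromogenic substrate S-2366 in 20 mM Tris-HCl, pH 7.4, 37 °C, with varying test compound. Activity taken as the initial rate of absorbance increase at 405 nm. A logistic dose–response equation fitted to residual protease activity gave IC50, efficacy (ΔY) and Hill slope.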

[17] = tested on: Trypsin; test: Chromogenic substrate hydrolysis assay, trypsin; format: biochemical, human
Procedure, shortened: as §1

[18] = molecular target: human, wild-type, full-length FXIa (Homo sapiens, UniProt P03951); test: Michaelis-Menten kinetics of S-2366 hydrolysis by FXIa in the presence of SCI; format: biochemical; conditions: pH 7.4, 37 °C
[19] = tested on: HT-29 colorectal cell line; conditions: HT-29, SCI as high as 100 μM; cited from earlier work
[20] = tested on: Chymotrypsin; test: Chromogenic substrate hydrolysis assay, chymotrypsin; format: biochemical, human
Procedure, shortened: as §1

[21] = molecular target: Plasma Kallikrein (Homo sapiens, UniProt P03952); test: Chromogenic substrate hydrolysis assay, plasma kallikrein; format: biochemical
Procedure, shortened: as §1

[22] = tested on: human plasma; test: Activated partial thromboplastin time; format: biochemical
[23] = molecular target: rFXIa-FLABS1 (Homo sapiens, UniProt P03951); format: biochemical
[24] = molecular target: FIXa (Homo sapiens, UniProt P00740); test: Chromogenic substrate hydrolysis assay, FIXa; format: biochemical
Procedure, shortened: as §1

[25] = FeCl3-induced arterial thrombosis model in rats; format: in vivo, rat
Procedure, shortened: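 Female Wistar rats (~250 g), under ketamine/xylazine with isoflurane maintenance. Test compound (250, 500 or 2000 μg/rat) or enoxaparin in PBS was infused into the tail vein. After 5 min, 10% FeCl3-soaked filter paper was applied to the exposed abdominal aorta between two sutures for 10 min. The clot matured 15 min, sutures were tightened, and thrombus wet and dry weights recorded.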

[26] = molecular target: rFXIa-FLWT (Homo sapiens, UniProt P03951); test: Direct inhibition of recombinant full-length wild type FXIa, S-2366 hydrolysis; format: biochemical; conditions: pH 7.4, 37 °C
[27] = molecular target: T1, FXIa; test: FXIa cleavage of macromolecular substrate FIX to FIXa; format: biochemical
[28] = tested on: human whole blood; test: Thromboelastography; conditions: ex vivo
Procedure, shortened: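 Citrated human whole blood with varying levels of test compound or enoxaparin was recalcified with CaCl2 to start clotting. The cup oscillated through a 4° 45ˋ angle at 0.1 Hz. Reaction time (min), angle (deg), maximum amplitude and shear elastic modulus were recorded automatically.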

[29] = molecular target: T1, FXIa; test: Fluorescence titration, intrinsic tryptophan fluorescence of FXIa; format: binding
[30] = tested on: human plasma deficient of antithrombin and heparin cofactor II; test: Clotting of human plasma deficient of antithrombin or heparin cofactor II; format: biochemical; conditions: plasma deficient in antithrombin or heparin cofactor II
[31] = molecular target: FXa (Homo sapiens, UniProt P00742); test: Chromogenic substrate hydrolysis assay, FXa; format: biochemical
Procedure, shortened: as §1

[32] = molecular target: T3, Thrombin; test: Chromogenic substrate hydrolysis assay, thrombin; format: biochemical
Procedure, shortened: as §1

[33] = tested on: human plasma; test: Prothrombin time; format: biochemical; conditions: even at 150 μM
Procedure, shortened: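 One-stage recalcification clotting assay of human plasma containing varying levels of test compound. Clotting was started with Thromboplastin-D and CaCl2 at 37 °C and time to clot recorded. Clotting time versus concentration was fitted with a quadratic equation to give the concentration that doubles clotting time.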

[34] = Rat tail bleeding; format: in vivo
[35] = molecular target: T1, FXIa; test: FXIa inhibition with sub-optimal chromogenic substrate Spectrozyme TH; format: biochemical
[36] = Thromboplastin-induced venous thrombosis model in rats; format: in vivo; conditions: 250 μg per rat

Sequence of rFXIa-FLABS2 (P03951 388-625 K547A/R548A/R550A limits assumed): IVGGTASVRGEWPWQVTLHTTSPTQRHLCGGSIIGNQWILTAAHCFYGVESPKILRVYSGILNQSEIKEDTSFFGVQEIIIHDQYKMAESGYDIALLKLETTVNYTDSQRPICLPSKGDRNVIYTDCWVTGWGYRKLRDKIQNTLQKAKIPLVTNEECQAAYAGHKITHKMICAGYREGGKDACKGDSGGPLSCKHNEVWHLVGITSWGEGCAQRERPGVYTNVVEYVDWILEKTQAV
Sequence of rFXIa-FLABS2 (P03951 19-387 limits assumed): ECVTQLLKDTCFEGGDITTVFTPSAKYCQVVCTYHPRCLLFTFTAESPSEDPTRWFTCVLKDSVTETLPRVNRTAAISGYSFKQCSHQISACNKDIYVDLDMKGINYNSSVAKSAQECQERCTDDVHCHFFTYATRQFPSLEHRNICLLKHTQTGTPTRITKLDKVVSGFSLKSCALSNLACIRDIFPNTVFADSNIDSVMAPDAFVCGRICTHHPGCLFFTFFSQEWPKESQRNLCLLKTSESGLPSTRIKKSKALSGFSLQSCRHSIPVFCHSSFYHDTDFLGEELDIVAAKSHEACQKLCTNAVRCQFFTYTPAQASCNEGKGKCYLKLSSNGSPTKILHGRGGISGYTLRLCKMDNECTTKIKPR
T1 sequence (P03951 388-625 limits assumed): as the sequence (P03951 388-625 K547A/R548A/R550A limits assumed) above, with A160K, A161R, A163R counted along it
T1 sequence (P03951 19-387 limits assumed): as the sequence (P03951 19-387 limits assumed) above
T2 sequence (P03951 388-625 limits assumed): as the sequence (P03951 388-625 K547A/R548A/R550A limits assumed) above, with A160K, A161R, A163R counted along it
T2 sequence (P03951 19-387 limits assumed): as the sequence (P03951 19-387 limits assumed) above
Sequence of SCI–FXIa complex (P03951 388-625 limits assumed): as the sequence (P03951 388-625 K547A/R548A/R550A limits assumed) above, with A160K, A161R, A163R counted along it
Sequence of SCI–FXIa complex (P03951 19-387 limits assumed): as the sequence (P03951 19-387 limits assumed) above
Sequence of rFXIa-FLABS1 (P03951 388-625 limits assumed): as the sequence (P03951 388-625 K547A/R548A/R550A limits assumed) above, with A160K, A161R, A163R counted along it
Sequence of human, wild-type, full-length FXIa (P03951 388-625 limits assumed): as the sequence (P03951 388-625 K547A/R548A/R550A limits assumed) above, with A160K, A161R, A163R counted along it
Sequence of human, wild-type, full-length FXIa (P03951 19-387 limits assumed): as the sequence (P03951 19-387 limits assumed) above
Sequence of Plasmin (P00747 581-810 limits assumed): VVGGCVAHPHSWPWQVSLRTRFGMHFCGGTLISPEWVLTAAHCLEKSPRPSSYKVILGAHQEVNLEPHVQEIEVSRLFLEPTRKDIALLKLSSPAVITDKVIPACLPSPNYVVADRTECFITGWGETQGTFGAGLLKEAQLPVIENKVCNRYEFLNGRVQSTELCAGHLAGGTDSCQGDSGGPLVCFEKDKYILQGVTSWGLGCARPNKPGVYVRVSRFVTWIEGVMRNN
Sequence of Plasmin (P00747 97-580 partner limits assumed): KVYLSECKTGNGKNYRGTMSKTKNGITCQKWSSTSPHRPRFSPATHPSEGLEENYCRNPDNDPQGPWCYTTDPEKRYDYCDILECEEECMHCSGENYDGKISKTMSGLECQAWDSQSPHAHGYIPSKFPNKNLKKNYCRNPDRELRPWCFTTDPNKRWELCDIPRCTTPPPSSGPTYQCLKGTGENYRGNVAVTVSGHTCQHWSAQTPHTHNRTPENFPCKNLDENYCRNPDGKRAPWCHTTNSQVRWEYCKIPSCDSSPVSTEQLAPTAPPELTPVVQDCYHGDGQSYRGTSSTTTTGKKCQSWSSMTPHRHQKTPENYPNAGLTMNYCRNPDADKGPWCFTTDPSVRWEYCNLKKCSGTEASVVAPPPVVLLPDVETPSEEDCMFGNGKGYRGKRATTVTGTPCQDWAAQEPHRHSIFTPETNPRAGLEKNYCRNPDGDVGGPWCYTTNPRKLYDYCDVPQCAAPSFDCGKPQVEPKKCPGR
Sequence of FXIIa (P00748 373-615 limits assumed): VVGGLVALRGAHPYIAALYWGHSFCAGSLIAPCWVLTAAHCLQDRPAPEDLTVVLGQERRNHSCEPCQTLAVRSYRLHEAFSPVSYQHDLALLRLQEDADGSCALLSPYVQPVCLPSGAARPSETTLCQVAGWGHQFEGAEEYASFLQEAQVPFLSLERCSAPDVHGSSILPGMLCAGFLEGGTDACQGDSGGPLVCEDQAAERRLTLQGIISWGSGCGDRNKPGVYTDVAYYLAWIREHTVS
Sequence of FXa (P00742 235-488 limits assumed): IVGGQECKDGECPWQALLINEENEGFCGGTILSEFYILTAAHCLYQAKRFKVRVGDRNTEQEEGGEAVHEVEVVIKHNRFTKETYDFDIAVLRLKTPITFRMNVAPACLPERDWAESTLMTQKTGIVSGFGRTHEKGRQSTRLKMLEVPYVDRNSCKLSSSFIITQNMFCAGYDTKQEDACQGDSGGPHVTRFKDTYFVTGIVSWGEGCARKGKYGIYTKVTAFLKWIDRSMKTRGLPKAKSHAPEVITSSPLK
Sequence of FXa (P00742 41-179 partner limits assumed): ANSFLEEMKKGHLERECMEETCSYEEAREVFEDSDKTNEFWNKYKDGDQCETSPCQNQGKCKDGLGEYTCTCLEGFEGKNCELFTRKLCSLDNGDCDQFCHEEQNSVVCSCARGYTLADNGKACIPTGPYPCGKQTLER

With O=S(=O)(O)OC[C@H]1O[C@@](COS(=O)(=O)O)(O[C@H]2O[C@H](COS(=O)(=O)O)[C@@H](OS(=O)(=O)O)[C@H](OS(=O)(=O)O)[C@H]2OS(=O)(=O)O)[C@@H](OS(=O)(=O)O)[C@@H]1OS(=O)(=O)O [SOS, sucrose octasulfate] the “restoration potency (EC50)” value [1] was 750 µg/mL and the “restoration yield (ΔY) of FXIa activity” value [1] was ~ 39%.

For polybrene, the “restoration potency (EC50)” value [1] was 0.4 µg/mL and the “restoration yield (ΔY) of FXIa activity” value [1] was ~ 88%.

In the case of protamine sulfate, the “restoration potency (EC50)” value [1] is reported as 14.0 µg/mL and the “restoration yield (ΔY) of FXIa activity” value [1] is reported as ~ 69%.

For sulfated chiro-inositol [SCI], the IC50 [2] was greater than 90 µM, the IC50 [3] was greater than 40 µM and the “effect on plasma clotting times with FXI neutralizing antibody” value [4] was “did not significantly impact plasma clotting times”. For the same molecule, the “reduction in efficacy relative to rFXIa-FLWT” value [5] was ~ 20%, the “weaker inhibition relative to rFXIa-FLWT” value [5] was ~ 5 fold and the IC50 ([5]; full length FXIa missing catalytic domain's HBS) was 20.7 ± 3.6 µM. The “increase of IC50 of FXIa inhibition with UFH” value [6] was ~ 6 fold, the IC50 [7] was greater than 50 µM and the “blood loss and bleeding time” value [8] was “much lower than that induced by enoxaparin”. For the same molecule, the “highest dose studied relative to effective dose” value ([9]; 25 mg/animal, no bleeding or cellular toxicity) was greater than 100 fold, the “tolerability (mobility, weight loss, bleeding)” value ([9]; rats, 5, 10 and 25 mg per animal IV, n=3/group, 7 days observation) was “well tolerated” and the “increase in dansyl fluorescence” value [10] was 152%. For the same molecule, the Kd ([10]; read-out: affinity (KD), dansyl fluorescence) was 25 nM, the “effect on HAS parameters” value [11] was “reduced platelet contractile force and clot elastic modulus, whereas prolonged force onset time” and the “dansyl fluorescence of SCI–DEGR-FXIa complex on acrylamide addition” value [12] was “remained invariant”. The “inhibition of thrombin with S-2366” value [13] was “essentially no inhibition”, the “effect on APTT of rat plasma” value [14] was “preferentially enhance APTT” and the IC50 [15] was greater than 50 µM. For the same molecule, the “potency relative to SPGG (better)” value ([16]; FXIa inhibition) was ~ 2 fold and 2 fold, the “efficacy of FXIa inhibition” value ([16]; S-2366, pH 7.4, 37 °C) was 100% and the IC50 ([16]; full length, wild type, purified human FXIa, S-2366, pH 7.4, 37 °C) was 280 ± 10 nM. For the same molecule, the IC50 ([16]; read-out: potency of FXIa inhibition) was 280 nM and ~280 nM, the IC50 [17] was greater than 50 µM and the “decrease of VMAX” value [18] was ~ 4 fold. The “VMAX in the presence of SCI” value ([18]; decreased from 52.1) was 14.2 mAU/min, the “cellular toxicity (cell death)” value [19] was “No significant adverse effect” and the IC50 [20] was greater than 40 µM. The reversibility with protamine ([1]; protamine as antidote) was greater than 50%, the IC50 [21] was greater than 65 µM and the “concentration for 2-fold increase in APTT” value [22] was 32.2 µM. The “potency relative to rFXIa-FLWT” value [23] was “essentially identical”, the IC50 ([23]; full length FXIa missing A3 domain's HBS) was 3000 ± 200 nM and the IC50 [24] was greater than 65 µM. The “wet weight of thrombus lower than negative control (PBS)” value ([25]; 250 μg per rat) was ~ 33%, the “wet weight of thrombus” value ([25]; 250 μg per rat, n=14, PBS 43.35±2.63 mg) was 28.85 ± 2.12 mg and the “decrease of average dry thrombus weight vs PBS” value ([25]; 500 or 2000 μg/animal) was 55–63%. The “decrease of average wet thrombus weight vs PBS” value ([25]; 500 or 2000 μg/animal) was 53–55%, the IC50 [26] was 4.2 ± 0.6 µM and the “inhibition of FXIa cleavage of FIX to FIXa” value [27] was “dose-dependently inhibited”. The “effect on TEG parameters” value [28] was “increase time to initial fibrin formation, while decrease all other parameters”, the Kd ([29]; intrinsic fluorescence, pH 7.4, 37 °C) was 63 ± 11 nM and the “saturating increase in intrinsic fluorescence” value ([29]; pH 7.4, 37 °C) was 133%. The “stoichiometry of SCI binding to dimeric FXIa” value ([29]; spectrofluorometric titration) was 1.83±0.08, the “effect on APTT of serpin-deficient plasma” value [30] was “preferentially prolonged the APTT” and the IC50 [31] was greater than 40 µM. For the same molecule, the IC50 [32] was greater than 40 µM, the “impact on the PT” value [33] was “minimal” and the blood loss ([34]; 250 μg/rat IV, n=15, PBS 147±29 mg) was 119 ± 41 mg. The tail bleeding time ([34]; 250 μg/rat, PBS 13±4) was 14 ± 4 min, the “inhibition of FXIa with Spectrozyme TH” value [35] was “potent inhibition” and the “reduction of average dry weight of thrombus” value [36] was 48%. The “wet weight of thrombus less than PBS group” value [36] was ~ 42% and the “wet weight of thrombus” value ([36]; n=13, PBS 38.61±3.56 mg) was 22.46 ± 1.14 mg.
